Experimental data: ChEMBL document CHEMBL1135731, “Synthesis and nicotinic binding studies on enantiopure diazine analogues of the novel (2-chloro-5-pyridyl)-9-azabicyclo[4.2.1]non-2-ene UB-165” (J Med Chem, 2002)

Key:
[1] = molecular target: Neuronal acetylcholine receptor; alpha4/beta2 (Rattus norvegicus, UniProt P09483+P12390); assay: Binding affinity to Nicotinic acetylcholine receptor alpha4-beta2 using +/-[3H]epibatidine as radioligand in rat brain; type: tissue-based
Method in brief: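 Crude synaptic P2 membranes from Sprague–Dawley rat forebrain (cerebellum and medulla excluded), washed in HEPES-salt buffer pH-unspecified (HEPES 15 mM, NaCl 120 mM, KCl 5.4 mM, MgCl2 0.8 mM, CaCl2 1.8 mM). Mean ± SEM, n = 3-5.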

[2] = molecular target: Neuronal acetylcholine receptor subunit alpha-7 (Rattus norvegicus, UniProt Q05941); assay: Binding affinity to subtype Nicotinic acetylcholine receptor alpha7 using [3H]-MLA as radioligand in rat brain; type: tissue-based
Method in brief: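 Rat brain membrane fractions in HEPES-salt solution, competition against [3H]MLA at 22 °C. Nonspecific binding defined with 1 μM MLA. […] Mean ± SEM of 3-5 independent experiments.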

Neuronal acetylcholine receptor subunit alpha-7, sequence (Q05941 whole entry): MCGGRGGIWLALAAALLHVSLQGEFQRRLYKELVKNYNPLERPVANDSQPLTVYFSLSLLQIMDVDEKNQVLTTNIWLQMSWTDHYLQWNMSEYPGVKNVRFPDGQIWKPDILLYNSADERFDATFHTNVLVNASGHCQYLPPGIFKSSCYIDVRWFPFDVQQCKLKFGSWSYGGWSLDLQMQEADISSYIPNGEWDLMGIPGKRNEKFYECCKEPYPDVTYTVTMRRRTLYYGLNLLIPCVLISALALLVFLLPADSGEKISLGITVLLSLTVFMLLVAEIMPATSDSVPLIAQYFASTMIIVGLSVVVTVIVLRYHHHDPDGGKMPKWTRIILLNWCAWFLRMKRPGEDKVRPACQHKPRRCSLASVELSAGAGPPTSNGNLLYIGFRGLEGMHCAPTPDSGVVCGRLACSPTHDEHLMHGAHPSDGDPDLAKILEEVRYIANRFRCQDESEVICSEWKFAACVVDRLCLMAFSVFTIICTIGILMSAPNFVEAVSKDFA
Neuronal acetylcholine receptor; alpha4/beta2, sequence (P09483 whole entry): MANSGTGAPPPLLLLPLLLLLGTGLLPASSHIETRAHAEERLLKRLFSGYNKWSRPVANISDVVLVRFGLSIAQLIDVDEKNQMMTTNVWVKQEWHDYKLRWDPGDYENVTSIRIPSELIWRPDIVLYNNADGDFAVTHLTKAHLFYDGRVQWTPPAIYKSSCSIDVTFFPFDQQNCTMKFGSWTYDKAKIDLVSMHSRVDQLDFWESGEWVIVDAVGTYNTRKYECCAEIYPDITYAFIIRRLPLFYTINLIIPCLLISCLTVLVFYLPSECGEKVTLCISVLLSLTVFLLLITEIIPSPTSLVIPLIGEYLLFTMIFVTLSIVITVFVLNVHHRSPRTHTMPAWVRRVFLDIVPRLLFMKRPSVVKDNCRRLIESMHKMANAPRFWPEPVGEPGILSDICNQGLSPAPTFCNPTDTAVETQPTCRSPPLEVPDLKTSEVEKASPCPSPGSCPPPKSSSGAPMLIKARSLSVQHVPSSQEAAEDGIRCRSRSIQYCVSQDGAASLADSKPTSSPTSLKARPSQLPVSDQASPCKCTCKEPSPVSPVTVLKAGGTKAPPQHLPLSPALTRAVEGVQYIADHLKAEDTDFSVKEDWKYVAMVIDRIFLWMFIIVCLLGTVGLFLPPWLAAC
Neuronal acetylcholine receptor; alpha4/beta2, sequence (P12390 whole entry): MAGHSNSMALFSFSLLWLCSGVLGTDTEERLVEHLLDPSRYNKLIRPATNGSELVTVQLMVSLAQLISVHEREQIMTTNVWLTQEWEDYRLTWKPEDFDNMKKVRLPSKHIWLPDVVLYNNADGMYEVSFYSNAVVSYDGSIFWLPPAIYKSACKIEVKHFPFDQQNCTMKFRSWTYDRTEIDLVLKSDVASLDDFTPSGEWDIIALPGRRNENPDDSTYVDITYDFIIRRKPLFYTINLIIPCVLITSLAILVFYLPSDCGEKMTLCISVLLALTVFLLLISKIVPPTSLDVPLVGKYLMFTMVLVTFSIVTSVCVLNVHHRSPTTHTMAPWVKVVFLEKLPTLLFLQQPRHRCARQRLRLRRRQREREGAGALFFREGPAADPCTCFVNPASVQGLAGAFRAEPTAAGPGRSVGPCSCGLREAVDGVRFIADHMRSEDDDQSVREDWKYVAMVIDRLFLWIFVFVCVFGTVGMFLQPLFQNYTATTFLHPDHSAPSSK

| Structure (SMILES) | Ki [1] | Ki [2] |
| --- | --- | --- |
| C1=C(c2ccnnc2)C2CC[C@H](CC1)N2 | 19 nM | > 10 nM |
| C1=C(c2cnccn2)C2CC[C@H](CC1)N2 | 12 nM | 250 nM |
| C1=C(c2cncnc2)C2CC[C@H](CC1)N2 | 0.14 nM | 10.7 nM |
| C1=C(c2cccnc2)C2CC[C@H](CC1)N2 | 0.051 nM | 0.95 nM |
| Clc1ccc(C2=CCC[C@H]3CCC2N3)cn1 | – | 12 nM |
